TRPC6 act: mouse TRPC6 channel activators, primary screen, cell-based, HEK293, membrane potential dye; AID 2550, 2010; 0.13% of 310,000 active; Short transient receptor potential channel 6 (Mus musculus), Q61143; B-score at 10 µM; HEK293-TRPC6 membrane potential dye fluorescence; hits give high values;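 active means B-score of the integrated fluorescence ratio above library mean plus 3 SD, and starting fluorescence ratio within library mean plus 5 SD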;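 further: higher score means more depolarization so channel activation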
Target sequence (Q61143 whole entry, looked up): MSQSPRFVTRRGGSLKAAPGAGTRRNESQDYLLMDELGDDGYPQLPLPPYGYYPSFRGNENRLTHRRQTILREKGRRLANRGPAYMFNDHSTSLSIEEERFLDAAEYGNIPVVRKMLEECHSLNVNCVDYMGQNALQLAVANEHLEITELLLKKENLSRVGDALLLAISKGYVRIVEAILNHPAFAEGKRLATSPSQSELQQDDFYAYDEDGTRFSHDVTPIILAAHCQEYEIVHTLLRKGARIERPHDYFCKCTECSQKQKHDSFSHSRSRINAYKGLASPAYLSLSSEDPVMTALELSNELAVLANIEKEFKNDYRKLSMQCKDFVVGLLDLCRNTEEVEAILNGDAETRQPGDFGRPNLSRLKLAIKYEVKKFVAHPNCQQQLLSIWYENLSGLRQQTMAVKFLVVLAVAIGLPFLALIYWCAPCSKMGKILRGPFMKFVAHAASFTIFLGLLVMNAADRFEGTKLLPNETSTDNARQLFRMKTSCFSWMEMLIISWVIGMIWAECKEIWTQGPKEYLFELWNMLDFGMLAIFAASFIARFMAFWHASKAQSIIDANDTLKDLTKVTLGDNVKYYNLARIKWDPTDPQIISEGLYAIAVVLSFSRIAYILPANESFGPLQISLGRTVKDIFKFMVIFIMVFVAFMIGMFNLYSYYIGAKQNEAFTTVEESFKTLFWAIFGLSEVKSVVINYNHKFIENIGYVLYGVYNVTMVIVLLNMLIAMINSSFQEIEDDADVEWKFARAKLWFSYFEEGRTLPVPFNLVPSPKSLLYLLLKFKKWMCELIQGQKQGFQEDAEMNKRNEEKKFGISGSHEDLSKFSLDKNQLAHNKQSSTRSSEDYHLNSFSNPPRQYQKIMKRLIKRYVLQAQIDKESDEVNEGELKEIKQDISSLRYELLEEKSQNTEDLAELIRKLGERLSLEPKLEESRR
TRPC4 agonist: activators of mouse TRPC4 channel, primary screen, Fluo4 calcium, HEK293 TRPC4beta/mu-opioid cells; Short transient receptor potential channel 4 (Mus musculus), Q9QUQ5; B-score at 10 µM; Fluo4 calcium fluorescence; hits give high values; 0.49% of 310,000 active;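 active means B-score above 5 SD of library B-scores, and initial fluorescence ratio not above library mean plus 5 SD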;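 further: positive B-score marks a calcium rise read as TRPC4 activation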
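Assay system: HEK293 cells stably co-expressing mouse TRPC4beta and mu-opioid receptor / Timing: Fluo4 dye loading 45 min at room temperature, 110 s recording / Signal: Fluo4 calcium-sensitive dye fluorescence, kinetic, 1 Hz baseline / Read-out: integrated baseline-normalised fluorescence ratio, converted to per-well B score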
TRPC4 block: inhibitors of mouse TRPC4 channel, primary screen, Fluo4 calcium, HEK293 TRPC4beta/mu-opioid cells; Short transient receptor potential channel 4 (Mus musculus), Q9QUQ5; 0.39% of 300,000 active; AID 2247, 2010; DAMGO-evoked Fluo4 calcium flux; hits give low values; B-score at 10 µM;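 active means B-score over 3 SD under the library average, no early fluorescence shift, positive overall ratio signal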
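System: stable TRPC4beta/mu-opioid receptor HEK293 cells; Dosing: single-point compound dosing; Measured by: Fluo4 Ca2+ flux fluorescence; Read-out basis: per-well B score of integrated baseline-normalized Fluo4 ratio.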
TRPC4 PAM: positive allosteric modulators of TRPC4, primary screen, cell-based, mouse TRPC4beta, HEK293 mu-opioid, Fluo-4 calcium; Short transient receptor potential channel 4 (Mus musculus), Q9QUQ5; DAMGO EC20, Fluo-4 Ca2+ flux; hits give high values; B-score at 10 µM; 0.42% of 310,000 active; AID 2227, 2009;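 active means B-score of calcium response area above 5 SD of library B-scores, with initial fluorescence ratio within 5 SD of library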
Kir21 block: inhibitors of mouse Kir2.1 inward-rectifier potassium channel. Inward rectifier potassium channel 2 (Mus musculus), P35561. HEK293-Kir2.1, FluxOR thallium flux fluorescence; hits give low values. B-score at 10 µM. 0.85% of 310,000 active. AID 1672, 2009;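 active means fluorescence ratio B-score at or below minus 3 SD of library scores, with starting-brightness B-score within 2 SD, cut at about -4.2 in these data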;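 further: channel flux triggered by added potassium and thallium sulfate stimulus; B-score of peak minus minimum fluorescence over baseline after thallium stimulus; more negative B-score means stronger Kir2.1 block with less thallium influx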
TRPC6 inh: mouse TRPC6 channel inhibitors, primary screen, cell-based, HEK293, membrane potential dye. 1.1% of 310,000 active. B-score at 10 µM. ACh-evoked depolarization; hits give low values. AID 2553, 2010. Short transient receptor potential channel 6 (Mus musculus), Q61143;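 active means B-score under library mean minus 3 SD, initial fluorescence not abnormally high, positive integrated signal ratio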;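 further: B-score derived from integrated fluorescence ratio over the kinetic read; more negative B-score means stronger inhibition of depolarization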
Hits are given with their value; 0 = inactive. Compounds with a hit are over-represented: about 3% of the library has one in this group of screens.

SMILES | TRPC6 act | TRPC4 agonist | TRPC4 block | TRPC4 PAM | Kir21 block | TRPC6 inh
CC(=O)OCC1O[C@@H](O[C@@H]2C[C@H]3C(C)(C)[C@H](OC(C)=O)CC[C@]3(C)[C@H]3CC[C@]45C[C@]4(CC[C@H]5[C@@H](C)C[C@@H](O)[C@H](O)C(C)(C)O)[C@@]32C)[C@H](O)[C@@H](O)[C@@H]1O (stereo partly specified) | 0 | 110 | 0 | 0 | 0 | 0
CCN1CCN(c2ccc(NC(=O)c3ccc(Br)o3)cc2)CC1 | 0 | 0 | 0 | 0 | 0 | 0
CCOc1ccc(NC(=O)CC(c2ccccc2)c2ccc(F)cc2)cc1 (stereo unspecified) | 0 | 0 | 0 | 0 | 0 | 0
CCCN(CCC)CCCNC(=O)c1ccc2c(Cl)c3c(nc2c1)CCC3 | 0 | 124 | 0 | 0 | 0 | 0
Clc1cc(/C=N\NC2=NCCN2)cc(Cl)n1 | 0 | 0 | 0 | 18 | 0 | 0
CCC1(c2ccc(F)cc2)NC(=O)N(CC(=O)NC2CC2)C1=O (stereo unspecified) | 0 | 0 | 0 | 0 | 0 | 0
Cc1ccc(S(=O)(=O)CCC(=O)NCCC2=CCCCC2)cc1 | 0 | 0 | 0 | 0 | 0 | 0
O=C(NCCc1cccc(Cl)c1)c1ccc(OC2CCN(Cc3ccccn3)CC2)cc1 | 0 | 150 | 0 | 0 | -5.4 | 0
C#Cc1cccc(C(=O)NC2CCCN(C3Cc4ccccc4C3)C2)c1 (stereo unspecified) | 0 | 188 | 0 | 0 | 0 | 0
Cc1cccc(OCCCOc2cccc3cccnc23)c1C | 0 | 0 | 0 | 11 | 0 | 0
Cc1nn(-c2ccccc2)c(Cl)c1/C=N/Nc1ccc(S(=O)(=O)Nc2ccccc2C(=O)O)cc1[N+](=O)[O-] | 0 | 0 | -6 | 0 | 0 | 0
Cc1c(C(=O)OCCOc2ccc(Br)cc2)sc(=S)n1C | 0 | 0 | 0 | 11 | 0 | 0
COc1ccc(C(=O)NNC2=Nc3cccc4cccc2c34)cc1 | 0 | 0 | 0 | 0 | 0 | 0
O=C1CC(N2CCN(c3ccc(F)cc3)CC2)C(=O)N1c1ccc(F)cc1 (stereo unspecified) | 0 | 0 | 0 | 0 | 0 | 0
O=C(COc1ccc2c3c(c(=O)oc2c1)CCCC3)N1CCN(c2ccccc2)CC1 | 0 | 0 | 0 | 0 | 0 | 0
COc1ccc(OC)c(CCNC(=O)CCc2cn(C)c3ccccc23)c1 | 0 | 0 | 0 | 0 | -5.6 | 0
Cc1ccc(-n2cc(CN3CCC(O)(c4ccccn4)CC3)c(-c3ccc(F)cc3)n2)cc1 | 0 | 77 | 0 | 0 | 0 | 0
COc1ccccc1-n1c(SCC(=O)O)nc2c(sc(=S)n2-c2ccccc2C)c1=O | 0 | 0 | 0 | 0 | 0 | 0
Cc1nn(-c2ccccc2)c(Cl)c1CN(C(=O)CCl)c1cccc2ccccc12 | 0 | 0 | -7 | 0 | 0 | 0
CCOc1ccccc1N1CCN(CC(O)COC2CCCc3ccccc32)CC1 (stereo unspecified) | 0 | 0 | 0 | 0 | 0 | 0
COc1ccc(C(=S)N2CCOCC2)cc1OC(=O)c1ccccc1 | 0 | 0 | 0 | 0 | 0 | 0
Cc1nnc(Nc2ccc(C(=O)NCCO)cc2)c2ccccc12 | 0 | 0 | 0 | 0 | 0 | 0
Cc1cccc(-c2nnc(SCC(=O)N3CCOCC3)o2)c1 | 0 | 0 | 0 | 0 | 0 | 0
COC(=O)NC1(C(=O)O)CCCC1 | 0 | 0 | 0 | 0 | 0 | 0
Cc1ccn2c(=O)c(C(=O)NC3CCCCC3C)c(O)nc2c1 (stereo unspecified) | 0 | 0 | 0 | 0 | 0 | 0
SMILES | TRPC6 act | TRPC4 agonist | TRPC4 block | TRPC4 PAM | Kir21 block | TRPC6 inh
CN(CC(=O)Nc1ccc(F)cc1)C(=O)COC(=O)c1ccccc1 | 0 | 0 | 0 | 106 | 0 | 0
CC(=O)n1c(-c2ccccc2)c(CO)c2ccccc21 | 0 | 0 | 0 | 0 | 0 | 0
CC(C)(C)OC(=O)NCCc1nnc(SCc2ccccc2Cl)o1 | 0 | 0 | 0 | 0 | -5.5 | 0
CO/N=C/c1ccc(N2CCN(C(=O)c3ccc(Cl)cc3Cl)CC2)c([N+](=O)[O-])c1 | 0 | 0 | 0 | 12 | 0 | 0
Cc1cccc(/C=N/NC(=O)c2cccc(NC(=O)c3ccccc3)c2)n1 | 0 | 0 | 0 | 0 | 0 | 0
Cc1cc(=O)oc2cc(OC(C)C(=O)N3CCCc4ccccc43)ccc12 (stereo unspecified) | 0 | 0 | 0 | 0 | 0 | 0
CCCc1cc(=O)oc2cc(C)cc(OCC(=O)NCc3ccccn3)c12 | 0 | 0 | 0 | 0 | 0 | 0
Cc1c(N2CCCC2)cc2c(c1NC(=O)c1ccccc1Cl)C(C)(C)CC2(C)C | 0 | 0 | 0 | 0 | 0 | 0
CC1CN(c2nn3c(=O)c4ccccc4nc3c3ccccc23)CC(C)O1 (stereo unspecified) | 0 | 0 | 0 | 0 | 0 | 0
CCN(CC(=O)Nc1ccc(NC(C)=O)cc1)C(=O)c1cccc(-n2cccc2)c1 | 0 | 0 | 0 | 0 | 0 | 0
OC(COc1ccccc1)CN1C2=NCCCN2c2ccccc21 (stereo unspecified) | 0 | 0 | -5 | 0 | 0 | 0
Cc1ccc(/C=C2/C(=O)ON=C2c2ccccc2)o1 | 0 | 0 | 0 | 0 | -5.87 | 0
CCN(CC)c1ccc(/C=C(/C#N)C(=O)NC(C)C)o1 | 0 | 0 | 0 | 0 | 0 | 0
O=C(CSc1ccc(F)cc1)Nc1ccccc1N1CCOCC1 | 0 | 0 | 0 | 0 | -13 | 0
CCCc1nc2ccc(N)cc2c(=O)n1Cc1ccccc1Cl | 0 | 0 | 0 | 0 | 0 | 0
COc1cccc(-n2ccnc2SCC(=O)N2CCCc3ccccc32)c1 | 0 | 0 | 0 | 0 | -7.5 | 0
CC(C)C(=O)N1CCN(c2nc(-c3ccccc3)c3c(c2C#N)CCCC3)CC1 | 0 | 0 | 0 | 14 | 0 | 0
CCSc1nsc(NC(=O)Nc2ccccc2F)n1 | 0 | 0 | 0 | 0 | 0 | 0
COc1ccc(CCNC/C=C/c2ccccc2)cc1 | 0 | 106 | 0 | 0 | -8.37 | 0
COc1ccc(NC(=O)NCCCN2CCC(Cc3ccccc3)CC2)cc1 | 0 | 0 | 0 | 0 | 0 | 0
CC1(C)SC[C@H](C(=O)Nc2cccc(Cl)c2)N1C=O | 0 | 0 | 0 | 0 | 0 | 0
CC1CN(Cc2ccccc2)c2ccccc2NC1=S (stereo unspecified) | 0 | 0 | 0 | 0 | -4.2 | 0
COc1ccccc1C1/C(=C(\O)c2ccc3c(c2)OCCO3)C(=O)C(=O)N1Cc1cccnc1 (stereo unspecified) | 0 | 0 | -6 | 0 | 0 | 0
Cc1ccc(CNC(=O)C2CCCN(Cc3cnn(-c4ccccc4)c3-n3cccc3)C2)cc1 (stereo unspecified) | 0 | 95 | 0 | 0 | 0 | 0
O=[N+]([O-])c1ccc2[nH]nc(-c3ccccc3)c2c1 | 0 | 0 | -6 | 0 | 0 | 0
CNC(=O)c1nnsc1S(=O)c1ccc(Cl)cc1 (stereo unspecified) | 0 | 0 | 0 | 0 | -7.6 | 0
COc1ccc(NC(=O)c2sccc2SCc2cccc(C(F)(F)F)c2)cc1 | 0 | 0 | 0 | 0 | -4.51 | 0
CCn1c2ccccc2c2nnc(SCc3ccccc3)nc21 | 0 | 0 | 0 | 0 | 0 | 0
